Data on 11 molecules can be found in PubChem BioAssay.

Test [1] can be described thus: inhibitors of TNFa-induced NFkB p65 translocation, primary screen, imaging, HUVEC, MLSMR starter and 10KST1 sets (AID 438;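 active = inhibition above 20% together with a positive visual image hit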;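 note: compound added about 3h40 before a 20 min TNFalpha stimulation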;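 for inhibition: signal is the nuclear over cytoplasmic p65 intensity ratio per well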). The following applies: HUVEC TNFa-induced p65 nuclear translocation; cell count: measured here: nuclei count (cytotoxicity indicator), at 2.08 µM; inhibition: at 2 µM, stronger effect = higher value, 0% TNFa-plus-vehicle, 100% no-TNFa wells.
Test [2] can be described thus: endothelial E-selectin expression blockers – imaging, HUVEC, immunofluorescence, MLSMR starter and 10KST1 sets, primary screen (AID 487;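 active = visually confirmed hit in the image check and inhibition above 20%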;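 for inhibition: signal is fraction of cell area covered by stained E-selectin grains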;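 for nuclei count: 100% = median nuclei count of all wells on the same plate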). The following applies: HUVEC TNFalpha-induced E-selectin immunofluorescence imaging, at 2 µM; inhibition: stronger effect = higher value; nuclei count: measured here: cell number, toxicity.
A short description of test [3]: Primary imaging screen for DUSP6 inhibitors that restore phospho-Erk in transfected HeLa cells, chemical complementation (AID 609;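 active = compounds giving at least 50% inhibition in the cell-based MKP-3 phosphatase rescue imaging test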;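 for inhibition: phospho-Erk level distribution per well compared with pooled transfected vehicle control wells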). The following applies: HeLa MKP-3 transfected, phospho-Erk imaging KS statistic, at 10 µM, cells stimulated with TPA for 15 min.
Test [4] concerns the target Dual specificity protein phosphatase 6 (Homo sapiens) (UniProt Q16828). Described as above. The following applies: HeLa MKP-3 transfected, phospho-Erk imaging KS statistic; at 10 µM; stronger effect = higher value; cells stimulated with TPA for 15 min.
For test [5], the target named is Voltage-gated potassium channel subunit beta-2 (Rattus norvegicus) (UniProt P62483). As to the kind of experiment: inhibitors of rat Kvbeta2 reductase activity – biochemical, NADPH fluorescence, primary screen (AID 622;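 active = fluorescence slope higher than the sample average by over 3 SD, cut at about -0.22 in these data, passing the limit was not always enough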;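 note: slope of raw intensity against log time taken from 70 to 1610 s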). The following applies: recombinant KvBeta, 4-cyanobenzaldehyde reduction, at 10 µM, stronger effect = higher value.
The target is the same in test [6]. Description: enhancers of rat Kvbeta2 NADPH turnover – biochemical, NADPH fluorescence, primary screen (AID 623;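 active = NADPH fluorescence slope more negative than the mean of all samples by about 3 SD, 99.7% confidence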;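 note: fluorescence intensity change per second fitted from 20 to 320 s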). The following applies: Recombinant KvBeta, NADPH fluorescence decrease slope, 10 min; at 10 µM; stronger effect = lower value.
Test [7] deals with Muscarinic acetylcholine receptor M4 (Homo sapiens) (UniProt P08173). Description: M4-linked GIRK flux change, two-sided – cell-based, HEK293 M4/GIRK, thallium flux, BTC-AM, M4 allosteric agonist project, primary screen (AID 625;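 active = fluorescence slope after compound addition differing from the mean of all tested samples at 99.7% confidence, mostly higher but some lower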;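 note: thallium influx through GIRK channels coupled to M4 in HEK293 cells with BTC-AM dye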). The following applies: at 10 µM, actives lie on both sides. The method in brief:
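System: HEK293 cells with M4 receptor and GIRK channels | Incubation: Cells overnight at 37 °C, BTC-AM loading 1 h, reads 2 min total | Technique: Kinetic BTC-AM fluorescence sampled at 1 Hz, 10 s pre-addition baseline | Measure: Post-addition slope, 15–24 s, of baseline-normalized fluorescence | Control set: Carbachol positive, DMSO negative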

Test [8] in a line: inhibitors of larval lipid processing in zebrafish, primary screen, whole organism, PED6 fluorescence, gall bladder and intestine (AID 686;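 active = a full or partial loss of lipid-probe fluorescence in the fish gall bladder, intestine or both, judged by eye; inactive = no fluorescence loss, or compound toxic to the fish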;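 note: larvae 5 to 7 days old with five fish per well; signal comes from phospholipase A2 cleavage of quenched PED6 carried via bile; overnight exposure to compound and PED6 before scoring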). The following applies: Zebrafish larvae PED6 lipid processing, fluorescence scoring; screened at 20 µM (by protocol). The method in brief: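 Test system – live zebrafish larvae aged 5-7 days, whole organism · Buffer or medium – E3 fish medium · Reagent – quenched phospholipase substrate PED6, 100 nM final, ingested by larvae · Doses – 20 µM single dose · Incubation – overnight compound and PED6 incubation · Technique – visual fluorescence microscopy scoring of gall bladder, gut · Read-out basis – visual per-well fluorescence inhibition score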

Test [9] can be described thus: loss of swimming-algae plug formation – whole organism, Chlamydomonas reinhardtii, WT vs cilia-less mutant, absorbance, 96-well, primary screen (AID 463189).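 Note: 0% = wild type cc124 cells in DMSO and 100% = ciliumless bld1 mutant cells.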 The following applies: Chlamydomonas reinhardtii gravitaxis, OD600 absorbance, 2 days; at 10 µM; stronger effect = higher value.
[10] abbreviates: measured here: cell density z-score.
[11] abbreviates: measured here: nuclear c-Myc green intensity z-score.
[12] abbreviates: measured here: nuclear pErk red intensity z-score, stronger effect = higher value.

Activity calls are given as the source filed them.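 Rule for the calls, unless noted: active = inhibition at or above 50% relative to wild type and mutant plate controls; inactive = inhibition below 50%.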

The term inhibition denotes the change of the read-out against control, counted positive when it falls.

Dual specificity protein phosphatase 6 (Homo sapiens), sequence (Q16828 whole entry, looked up): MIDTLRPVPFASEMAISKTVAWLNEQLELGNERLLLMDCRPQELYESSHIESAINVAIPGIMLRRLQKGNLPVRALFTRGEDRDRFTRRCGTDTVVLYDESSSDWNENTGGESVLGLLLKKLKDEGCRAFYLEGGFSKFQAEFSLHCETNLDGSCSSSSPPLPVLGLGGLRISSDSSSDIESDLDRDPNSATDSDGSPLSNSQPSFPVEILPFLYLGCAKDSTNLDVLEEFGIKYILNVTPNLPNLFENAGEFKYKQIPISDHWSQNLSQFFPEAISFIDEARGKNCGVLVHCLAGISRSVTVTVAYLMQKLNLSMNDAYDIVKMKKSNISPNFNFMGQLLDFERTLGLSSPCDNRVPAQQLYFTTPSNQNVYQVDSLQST
Voltage-gated potassium channel subunit beta-2 (Rattus norvegicus), sequence (P62483 whole entry, looked up): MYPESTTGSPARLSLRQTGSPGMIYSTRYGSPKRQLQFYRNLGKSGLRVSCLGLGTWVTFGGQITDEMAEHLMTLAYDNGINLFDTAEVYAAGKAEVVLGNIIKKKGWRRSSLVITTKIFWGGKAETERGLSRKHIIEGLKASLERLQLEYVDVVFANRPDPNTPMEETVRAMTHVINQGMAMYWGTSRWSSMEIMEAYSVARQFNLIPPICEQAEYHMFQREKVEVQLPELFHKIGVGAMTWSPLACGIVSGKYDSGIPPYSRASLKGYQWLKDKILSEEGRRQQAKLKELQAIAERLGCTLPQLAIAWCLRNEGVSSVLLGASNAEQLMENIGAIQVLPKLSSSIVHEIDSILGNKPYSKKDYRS
Muscarinic acetylcholine receptor M4 (Homo sapiens), sequence (P08173 whole entry, looked up): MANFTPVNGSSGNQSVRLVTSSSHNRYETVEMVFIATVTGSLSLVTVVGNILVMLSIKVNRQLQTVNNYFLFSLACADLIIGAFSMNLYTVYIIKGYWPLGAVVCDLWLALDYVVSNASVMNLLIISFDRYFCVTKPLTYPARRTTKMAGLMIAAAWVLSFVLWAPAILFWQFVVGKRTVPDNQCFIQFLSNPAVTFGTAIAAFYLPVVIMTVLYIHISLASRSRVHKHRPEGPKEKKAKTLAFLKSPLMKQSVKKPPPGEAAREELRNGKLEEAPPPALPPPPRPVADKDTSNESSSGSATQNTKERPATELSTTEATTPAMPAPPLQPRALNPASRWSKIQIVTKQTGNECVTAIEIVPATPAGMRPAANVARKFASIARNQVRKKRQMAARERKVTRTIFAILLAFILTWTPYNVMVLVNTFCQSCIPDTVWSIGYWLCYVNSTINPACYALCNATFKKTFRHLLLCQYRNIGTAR

With `Cc1nn(CC(=O)N2CCOCC2)c(=O)c2ccccc12`, the cell count in test [1] amounted to 584. The inhibition in test [1] is -9.1% (inactive); in [2], -72.8% (inactive); in [4] it was 12.8% (inactive); in test [9], -9.34% (inactive). The molecule also displayed a nuclei count in [2] of 135%. Moreover, the z-score is 1.52 in test [3] (setting [10]), -1.31 in [3] (setting [11]) and 0.975 in test [3] (setting [12]). Moreover, the fluorescence slope in test [5] is -0.524 (inactive); in [7], 0.00441 (inactive). Besides, the NADPH fluorescence slope in [6] is -0.000146 (inactive). For the same molecule, the molecule was classed as inactive in test [8].
Consider `Cc1ccc2[nH]c3c(c2c1)CN(C(=O)CN1CC(C)OC(C)C1)CC3` (stereo not drawn), for which, in [1], the cell count was 409. Besides, the inhibition in test [1] was -6.9% (inactive); in test [2], -299% (inactive); in test [4], 3.42% (inactive); in [9], 26.6% (inactive). Besides, the nuclei count in test [2] was 169%. Moreover, the z-score in [3] (setting [10]) was 1.01; in test [3] (setting [11]) it was 0.157; in test [3] (setting [12]), -0.0941. Moreover, the fluorescence slope in test [5] was -0.466 (inactive); in test [7], 0.00334 (inactive). In addition, the NADPH fluorescence slope in test [6] was -0.000107 (inactive). For the same molecule, the call in test [8] was inactive.
Take `COCCNc1ncnc2c1cnn2-c1ccc(Cl)cc1`: in test [1], the cell count turned out to be 534. Also, the inhibition in test [1] was -25.3% (inactive); in test [2], 11.8% (inactive); in test [4], 23.4% (inactive); in test [9], 6.55% (inactive). The same molecule displayed a nuclei count in [2] of 184%. For the same molecule, the z-score in test [3] (setting [10]) is 1.76; in test [3] (setting [11]) it was -0.928; in test [3] (setting [12]), -0.638. In addition, the fluorescence slope was -0.429 (inactive) in test [5] and 0.00652 (inactive) in test [7]. Further, the NADPH fluorescence slope in test [6] was -5.8e-05 (inactive). Further, the result in [8] was inactive.
Consider `CSc1nc(C)c2c(c1C#N)CCCC2`, for which, in test [1], the cell count came out at 507. The inhibition in test [1] was -9.7% (inactive); in test [2] it was -266% (inactive); in test [4] it was 1.04% (inactive); in test [9] it was 10.6% (inactive). Moreover, in test [2], the nuclei count amounted to 148%. The z-score in test [3] (setting [10]) is -0.174; in [3] (setting [11]), -0.19; in [3] (setting [12]), -1.41. Moreover, the fluorescence slope in test [5] was -0.455 (inactive); in [7], 0.00451 (inactive). In test [6], the NADPH fluorescence slope was -3.8e-05 (inactive). In addition, the result in test [8] was inactive.
Consider `CCN(CC)CCCN1C(=O)C(=O)/C(=C(/O)c2ccccc2)C1c1cc(OC)ccc1OC` (stereo not drawn), for which, in [1], the cell count amounted to 414. The inhibition in test [1] is -1.4% (inactive); in test [2], -75.8% (inactive); in test [4], 1.48% (inactive); in [9], 32.7% (inactive). In test [2], this molecule came in with a nuclei count of 153%. The figures for the z-score in test [3] (setting [10]), in [3] (setting [11]) and in test [3] (setting [12]) were -0.00303, -1.03 and 1.76, respectively. The fluorescence slope is -0.469 (inactive) in test [5] and 0.00498 (inactive) in test [7]. For the same molecule, the NADPH fluorescence slope in test [6] was -0.000138 (inactive). Also, in test [8], the molecule was classed as inactive.
With `O=C1C=C(N2CCN(C3=CC(=O)CCC3)CC2)CCC1`, the cell count in test [1] worked out at 493. Besides, the inhibition in test [1] is -0.4% (inactive); in [2] it was 4.1% (inactive); in test [4], -0.233% (inactive); in test [9] it was -18.9% (inactive). In addition, in test [2], the nuclei count stood at 100%. Also, the z-score in [3] (setting [10]) was -1.82; in [3] (setting [11]), 2.6; in test [3] (setting [12]) it was 0.89. In addition, the figures for the fluorescence slope in [5] and in test [7] were -0.469 (inactive) and 0.00636 (inactive), respectively. Further, in [6], the NADPH fluorescence slope was -6.9e-05 (inactive). Further, the outcome in test [8] was inactive.
Consider `CC(O)(C#CCN1CCOCC1)c1ccccc1` (stereo not drawn), for which, in test [1], the cell count was determined as 634. Further, the inhibition in test [1] is 1.5% (inactive); in test [2], -34.4% (inactive); in [4] it was -5.81% (inactive); in test [9] it was 17.4% (inactive). In test [2], the nuclei count was determined as 149%. Moreover, the z-score in test [3] (setting [10]) stood at 0.104; in test [3] (setting [11]) it was 0.285; in [3] (setting [12]), 0.53. For the same molecule, the fluorescence slope was -0.455 (inactive) in test [5] and 0.00484 (inactive) in [7]. The NADPH fluorescence slope in test [6] was -5.1e-05 (inactive). Further, the result in [8] was inactive.
Turning to `CC1(C)Cc2c(c(-c3ccccc3Cl)[nH]c(=O)c2C#N)CO1`, the cell count in test [1] worked out at 591. The inhibition in [1] was 5.7% (inactive); in [2], -106% (inactive); in test [4], 11.9% (inactive); in [9], 20.5% (inactive). In test [2], this molecule registered a nuclei count of 134%. In addition, the z-score is 0.999 in test [3] (setting [10]), -0.743 in [3] (setting [11]) and 0.0604 in [3] (setting [12]). For the same molecule, the fluorescence slope is -0.384 (inactive) in [5] and 0.00508 (inactive) in test [7]. Moreover, the NADPH fluorescence slope in [6] was -2.7e-05 (inactive). Also, the molecule was classed as inactive in [8].
With `Cn1cc(Cl)nc1C(O)c1ccccc1` (stereo not drawn), in test [1], the cell count is 629. Also, the inhibition in [1] was -11% (inactive); in test [2] it was -61.5% (inactive); in [4] it was -0.233% (inactive); in test [9], 20.3% (inactive). In test [2], this molecule showed a nuclei count of 174%. Also, the values for the z-score in [3] (setting [10]), in [3] (setting [11]) and in test [3] (setting [12]) were 0.432, -0.744 and -0.497, respectively. The figures for the fluorescence slope in test [5] and in [7] were -0.481 (inactive) and 0.00721 (inactive), respectively. Moreover, in test [6], the NADPH fluorescence slope is -2.6e-05 (inactive). The molecule was called inactive in test [8].
`N#C/C(C(=O)N1CCCCC1)=C1\Nc2ccccc2S1`: the cell count in [1] was determined as 649. Moreover, the inhibition in test [1] is 6.4% (inactive); in test [2], -0.9% (inactive); in test [4], 1.63% (inactive); in [9], 15.7% (inactive). The molecule further returned a nuclei count in test [2] of 117%. In addition, the z-score was -0.0253 in [3] (setting [10]), -0.323 in test [3] (setting [11]) and -0.359 in [3] (setting [12]). In addition, the fluorescence slope in test [5] was -0.457 (inactive); in test [7] it was 0.00412 (inactive). Besides, in test [6], the NADPH fluorescence slope was -6.2e-05 (inactive). The molecule was called inactive in [8].
With `Cn1c(=O)[nH]c2cc(Cl)cnc21`, the cell count in [1] was determined as 378. For the same molecule, the inhibition in [1] was -14% (inactive); in test [2], -133% (inactive); in test [4] it was 3.42% (inactive); in test [9], 9.47% (inactive). The nuclei count in test [2] amounted to 108%. The z-score in test [3] (setting [10]) is 0.823; in test [3] (setting [11]), -0.334; in [3] (setting [12]), -1.3. The fluorescence slope in test [5] was -0.492 (inactive); in test [7], 0.00408 (inactive). Further, in test [6], the NADPH fluorescence slope is -3.9e-05 (inactive). For the same molecule, the molecule was classed as inactive in test [8].
